Source: ChEMBL document CHEMBL1124656, “Synthesis and biological evaluation of de(acetylglucosaminyl)didehydrodeoxy derivatives of teicoplanin antibodies” (J Med Chem, 1989)
Values after ≈ are worked out from the molar mass of the structure shown.

Columns and labels:
Staphylococcus aureus = experiment: Minimum inhibitory concentration against Staphylococcus aureus Tour evaluated in vitro; assay type: functional
In short: (§1)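 Twofold broth microdilution in Oxoid Iso-Sensitest broth, final inoculum ~10⁴ cfu/mL, overnight at 37 °C. MIC (μg/mL) was read as the lowest concentration with no visible growth. Coagulase-negative staphylococci were identified by API STAPH per Kloos and Schleifer.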

Streptococcus pyogenes [1] = experiment: Minimum inhibitory concentration against Streptococcus pyogenes C 203 evaluated in vitro; assay type: functional
In short: (§2)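 Twofold broth microdilution in Difco Todd-Hewitt broth, final inoculum ~10⁴ cfu/mL, overnight at 37 °C. MIC (μg/mL) was read as the lowest concentration showing no visible growth.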

[2] = system: Staphylococcus epidermidis; experiment: Minimum inhibitory concentration against Staphylococcus epidermis ATCC 12228 evaluated in vitro; assay type: functional; in short: as §1
Enterococcus faecalis = experiment: Minimum inhibitory concentration against Streptococcus faecalis ATCC 7080 evaluated in vitro; assay type: functional; in short: as §1
Streptococcus pneumoniae = experiment: Minimum inhibitory concentration against Streptococcus pneumoniae UC 41 evaluated in vitro; assay type: functional; in short: as §2
[3] = Association constant of compound was evaluated at pH 5; assay type: ADME
In short: (§3)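 UV difference spectroscopy: Ac₂-L-Lys-D-Ala-D-Ala was added to antibiotic at 30 μM (initial) in 10% MeOH/sodium phosphate buffer (pH 5 or pH 9). Double-beam spectrophotometer, 4-cm nonthermostated cells, 24 ± 2 °C. ΔA was monitored at 294 nm, and Ka was taken from the slope of a Scatchard plot.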

[4] = Association constant of compound was evaluated at pH 9; assay type: ADME; in short: as §3
Streptococcus pyogenes [5] = experiment: Minimum inhibitory concentration administered subcutaneously against Streptococcus pyogenes C203 in mouse; settings: sc
Staphylococcus simulans [6] = experiment: Minimum inhibitory concentration against Staphylococcus simulans L1142 evaluated in vitro; assay type: functional; in short: as §1
Staphylococcus simulans [7] = experiment: Minimum inhibitory concentration against Staphylococcus simulans L785 evaluated in vitro; assay type: functional; in short: as §1
Streptococcus pyogenes [8] = experiment: Minimum inhibitory concentration against Streptococcus pyogenes C203 evaluated in vivo(mouse); assay type: functional
In short: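 Mice in groups of five were infected intraperitoneally with S. pyogenes C 203, with inoculum set so untreated animals die of septicemia within 48 h. A single subcutaneous treatment was given immediately after infection. ED₅₀ was calculated from the percentage surviving at each dose on day 7.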

[9] = system: Staphylococcus haemolyticus; experiment: Minimum inhibitory concentration against Staphylococcus haemolyticus L1520 evaluated in vitro; assay type: functional; in short: as §1
[10] = system: Staphylococcus epidermidis; experiment: Minimum inhibitory concentration against Staphylococcus epidermis L1378 evaluated in vitro; assay type: functional; in short: as §1
Staphylococcus hominis = experiment: Minimum inhibitory concentration against Staphylococcus hominis L1070 evaluated in vitro; assay type: functional; in short: as §1
Staphylococcus warneri = experiment: Minimum inhibitory concentration against Staphylococcus warneri L1375 evaluated in vitro; assay type: functional; in short: as §1
[11] = Staphylococcus aureus, read-out: MIC
[12] = Streptococcus pyogenes, read-out: MIC
[13] = Staphylococcus epidermidis, ATCC 12228, read-out: MIC
[14] = Streptococcus pneumoniae, read-out: MIC

| Compound | MIC (Staphylococcus aureus; [11]) [µg/mL] | MIC (Streptococcus pyogenes [1]; [12]) [µg/mL] | MIC [2, 13] [µg/mL] | MIC (Enterococcus faecalis) [µg/mL] | MIC (Streptococcus pneumoniae; [14]) [µg/mL] | Ka [3] [M⁻¹] | Ka [4] [M⁻¹] | ED50 (Streptococcus pyogenes [5]) [mg/kg] | MIC (Staphylococcus simulans [6]) [µg/mL] | MIC (Staphylococcus simulans [7]) [µg/mL] | ED50 (Streptococcus pyogenes [8]) [mg/kg] | MIC [9] [µg/mL] | MIC [10] [µg/mL] | MIC (Staphylococcus hominis) [µg/mL] | MIC (Staphylococcus warneri) [µg/mL] | MIC [2] [µg/mL] | MIC (Staphylococcus aureus) [µg/mL] | MIC (Streptococcus pyogenes [1]) [µg/mL] | MIC (Streptococcus pneumoniae) [µg/mL] |
| --- | --- | --- | --- | --- | --- | --- | --- | --- | --- | --- | --- | --- | --- | --- | --- | --- | --- | --- | --- |
| CCCCC/C=C/CCC(=O)N[C@@H]1[C@H](Oc2c3cc4cc2Oc2ccc(cc2Cl)CC2NC(=O)[C@H](N)c5ccc(O)c(c5)Oc5cc(O)cc(c5)C(NC2=O)C(=O)NC4C(=O)NC2C(=O)/N=C(\Cc4ccc(c(Cl)c4)O3)C(=O)N[C@H](C(=O)O)c3cc(O)cc(O[C@H]4O[C@H](CO)[C@@H](O)[C@@H](O)[C@@H]4O)c3-c3cc2ccc3O)O[C@@H](CO)[C@@H](O)[C@@H]1O (some centres not stated) | 0.5 (≈ 0.302 µM) | 0.063 (≈ 0.038 µM) | 0.25 (≈ 0.151 µM) | 1 (≈ 0.604 µM) | 0.063 (≈ 0.038 µM) | 390000 | 60000 | 0.35 | – | – | – | – | – | – | – | – | – | – | – |
| N[C@H]1C(=O)NC2Cc3ccc(c(Cl)c3)Oc3cc4cc(c3O)Oc3ccc(cc3Cl)C/C3=N\C(=O)C(NC(=O)C4NC(=O)C(NC2=O)c2cc(O)cc(c2)Oc2cc1ccc2O)c1ccc(O)c(c1)-c1c(O)cc(O)cc1[C@@H](C(=O)O)NC3=O (some centres not stated) | 0.25 (≈ 0.212 µM) | 1 (≈ 0.847 µM) | 0.125 (≈ 0.106 µM) | – | 1 (≈ 0.847 µM) | 100000 | – | – | 0.125 (≈ 0.106 µM) | 0.125 (≈ 0.106 µM) | 5 | 0.5 (≈ 0.423 µM) | 0.125 (≈ 0.106 µM) | 0.125 (≈ 0.106 µM) | 1 (≈ 0.847 µM) | – | – | – | – |
| CC(=O)N[C@@H]1[C@H](O[C@@H]2c3ccc(c(Cl)c3)Oc3cc4cc(c3O)Oc3ccc(cc3Cl)C[C@H]3NC(=O)[C@H](N)c5ccc(O)c(c5)Oc5cc(O)cc(c5)[C@H](NC3=O)C(=O)N[C@H]4C(=O)N[C@H]3C(=O)N[C@@H]2C(=O)N[C@H](C(=O)O)c2cc(O)cc(O[C@H]4O[C@H](CO)[C@@H](O)[C@@H](O)[C@@H]4O)c2-c2cc3ccc2O)O[C@@H](CO)[C@@H](O)[C@@H]1O | 0.25 (≈ 0.16 µM) | 0.5 (≈ 0.32 µM) | 0.25 (≈ 0.16 µM) | 2 (≈ 1.28 µM) | 0.5 (≈ 0.32 µM) | 1200000 | 90000 | – | – | – | – | – | – | – | – | – | – | – | – |
| N[C@H]1C(=O)NC2Cc3ccc(c(Cl)c3)Oc3cc4cc(c3O)Oc3ccc(cc3Cl)C/C3=N\C(=O)C(NC(=O)C4NC(=O)C(NC2=O)c2cc(O)cc(c2)Oc2cc1ccc2O)c1ccc(O)c(c1)-c1c(O[C@H]2O[C@H](CO)[C@@H](O)[C@@H](O)[C@@H]2O)cc(O)cc1[C@@H](C(=O)O)NC3=O (some centres not stated) | 0.25 (≈ 0.186 µM) | 2 (≈ 1.49 µM) | 0.5 (≈ 0.372 µM) | 1 (≈ 0.745 µM) | 2 (≈ 1.49 µM) | 380000 | 61000 | 5.8 | – | – | – | – | – | – | – | – | – | – | – |
| CCCCC/C=C/CCC(=O)N[C@@H]1[C@H](Oc2c3cc4cc2Oc2ccc(cc2Cl)[C@@H](O[C@@H]2O[C@@H](CO)[C@@H](O)[C@H](O)[C@@H]2NC(C)=O)[C@@H]2NC(=O)[C@H](NC(=O)[C@@H]4NC(=O)[C@H]4NC(=O)[C@@H](Cc5ccc(c(Cl)c5)O3)NC(=O)[C@H](N)c3ccc(O)c(c3)Oc3cc(O)cc4c3)c3ccc(O)c(c3)-c3c(O[C@H]4O[C@H](CO)[C@@H](O)[C@@H](O)[C@@H]4O)cc(O)cc3[C@@H](C(=O)O)NC2=O)O[C@@H](CO)[C@@H](O)[C@@H]1O | 0.125 (≈ 0.0666 µM) | 0.063 (≈ 0.0336 µM) | 0.25 (≈ 0.133 µM) | 0.125 (≈ 0.0666 µM) | 0.063 (≈ 0.0336 µM) | 1600000 | 2.1e+06 | 0.18 | 0.125 (≈ 0.0666 µM) | 0.25 (≈ 0.133 µM) | – | 4 (≈ 2.13 µM) | 0.5 (≈ 0.266 µM) | 0.25 (≈ 0.133 µM) | 2 (≈ 1.07 µM) | – | – | – | – |
| N[C@H]1C(=O)NC2Cc3ccc(c(Cl)c3)Oc3cc4cc(c3O)Oc3ccc(cc3Cl)/C=C3\NC(=O)C(NC(=O)C4NC(=O)C(NC2=O)c2cc(O)cc(c2)Oc2cc1ccc2O)c1ccc(O)c(c1)-c1c(O)cc(O)cc1[C@@H](C(=O)O)NC3=O (stereo in doubt; 5) | 2 (≈ 1.69 µM) | 8 (≈ 6.77 µM) | – | 16 (≈ 13.5 µM) | 8 (≈ 6.77 µM) | – | < 100 | – | – | – | – | – | – | – | – | 0.5 (≈ 0.423 µM) | – | – | – |
| N[C@H]1C(=O)NC2Cc3ccc(c(Cl)c3)Oc3cc4cc(c3O)Oc3ccc(cc3Cl)/C=C3\NC(=O)C(NC(=O)C4NC(=O)C(NC2=O)c2cc(O)cc(c2)Oc2cc1ccc2O)c1ccc(O)c(c1)-c1c(O)cc(O)cc1[C@@H](C(=O)O)NC3=O (stereo in doubt; 4) | – | – | – | – | – | < 100 | < 100 | – | – | – | – | – | – | – | – | 0.125 (≈ 0.106 µM) | 1 (≈ 0.847 µM) | 4 (≈ 3.39 µM) | 4 (≈ 3.39 µM) |
| CC(=O)N[C@@H]1[C@H](O[C@@H]2c3ccc(c(Cl)c3)Oc3cc4cc(c3O)Oc3ccc(cc3Cl)C[C@H]3NC(=O)[C@H](N)c5ccc(O)c(c5)Oc5cc(O)cc(c5)[C@H](NC3=O)C(=O)N[C@H]4C(=O)N[C@H]3C(=O)N[C@@H]2C(=O)N[C@H](C(=O)O)c2cc(O)cc(O)c2-c2cc3ccc2O)O[C@@H](CO)[C@@H](O)[C@@H]1O | 0.5 (≈ 0.357 µM) | 0.5 (≈ 0.357 µM) | 0.125 (≈ 0.0892 µM) | 1 (≈ 0.713 µM) | 1 (≈ 0.713 µM) | 2.6e+06 | 32000 | – | – | – | – | – | – | – | – | – | – | – | – |
| N[C@H]1C(=O)N[C@@H]2Cc3ccc(c(Cl)c3)Oc3cc4cc(c3O)Oc3ccc(cc3Cl)[C@@H](O)[C@@H]3NC(=O)[C@H](NC(=O)[C@@H]4NC(=O)[C@@H](NC2=O)c2cc(O)cc(c2)Oc2cc1ccc2O)c1ccc(O)c(c1)-c1c(O)cc(O)cc1[C@@H](C(=O)O)NC3=O [TEICOPLANIN AGLYCON] | 0.063 (≈ 0.0525 µM) | 0.125 (≈ 0.104 µM) | 0.016 (≈ 0.0133 µM) | 0.125 (≈ 0.104 µM) | 0.125 (≈ 0.104 µM) | 2.5e+06 | 30000 | 0.95 | 0.063 (≈ 0.0525 µM) | 0.063 (≈ 0.0525 µM) | – | 0.125 (≈ 0.104 µM) | 0.063 (≈ 0.0525 µM) | 0.063 (≈ 0.0525 µM) | 0.25 (≈ 0.209 µM) | – | – | – | – |
